Consider 30 molecules from PubChem BioAssay AID1665 (Sanford-Burnham Center for Chemical Genomics, 2009).

Structures are written as SMILES. The campaign covered roughly 190,000 compounds. About 590 (0.31%) were called active.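 Rule for the calls: active = nuclear translocation activity above 50% at 5 µM, with a well cell count of 50 or more; inconclusive = wells under 50 cells across six images, flagged as toxic; inactive = the rest.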 The full list was thinned out, with actives kept by preference.

The test can be described thus: modulators of beta-catenin nuclear translocation, primary screen, imaging, HeLa cells, immunofluorescence, high-content (AID 1665).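 For nuclear translocation activity: per-cell ratio of nuclear to cytoplasmic median beta-catenin stain intensity; plate controls were DMSO negative control for no effect and GSK-3 inhibitor IX positive control for full effect.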 To be noted: at 5 µM; cell count: measured here: cell count, cytotoxicity flag; nuclear translocation activity: stronger effect = higher value. An outline of the steps: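 Read-out: Nuclear/cytoplasmic beta-catenin signal ratio, % activation | Assay system: Human HeLa cell line | Times: 24 h compound exposure at 37°C, 5% CO2 | Signal: Fluorescence imaging of beta-catenin antibody stain plus DAPI | Dosing: 5 µM primary, 0.02–20 µM confirmation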
For the molecule `O=C(NCC1CCCO1)c1cc(-c2ccccc2)nc2ccccc12` (stereo not given), the cell count amounted to 1120 cells and the nuclear translocation activity was -2% (inactive).

For the molecule `Cn1nccc1NC(=O)Nc1ccc(OC(F)(F)F)cc1`, the cell count stood at 1280 cells and the nuclear translocation activity was 0.7% (inactive).

Take `COc1cc2c(cc1OC)C(/C=C/c1ccco1)=NCC2`: the cell count was determined as 1310 cells and the nuclear translocation activity is 2% (inactive).

In the case of `COc1cc(/C=C(\C#N)c2nc3c(s2)CC(C)CC3)ccc1O` (stereo not given), the cell count turned out to be 1440 cells and the nuclear translocation activity is 2.5% (inactive).

For the molecule `N/C(=N\OC(=O)CCn1cccc(C(F)(F)F)c1=O)c1ccc(OC(F)(F)F)cc1`, the cell count worked out at 1280 cells and the nuclear translocation activity was -1.4% (inactive).

Regarding `CCCC(=O)Nc1nc2ccc(NC(=O)c3cccnc3)cc2s1`, the cell count was 895 cells and the nuclear translocation activity was -0.7% (inactive).

Turning to `COc1ccc(OCC(=O)NNC(=O)c2cccc(C)c2)cc1`, the cell count turned out to be 1060 cells and the nuclear translocation activity is -0.2% (inactive).

Consider `Cc1cc(C)nc(SCc2cn3c(C)cc(C)nc3n2)n1`, for which the cell count was determined as 1340 cells and the nuclear translocation activity is -0.4% (inactive).

As to `Cc1cc(N/N=C\c2ccc(Br)cc2)nc(-n2nc(C)cc2C)n1`, the cell count was 1430 cells and the nuclear translocation activity was -1.3% (inactive).

For the molecule `COc1ccc(Nc2oc(-c3ccccc3Cl)nc2C#N)cc1`, the cell count came out at 210 cells and the nuclear translocation activity was 156% (active).

As for `O=C(O)C(F)(F)C(NCc1ccccc1)c1ccccc1` (stereo not given), the cell count stood at 1280 cells and the nuclear translocation activity is 0% (inactive).

Consider `Cc1ccc(C(=O)NNC(=O)c2cc3cc4ccccc4nc3s2)cc1`, for which the cell count turned out to be 719 cells and the nuclear translocation activity was 80.3% (active).

`Cc1ccc(S(=O)(=O)NC(=O)N2CCCC(C)(C)C2)cc1`: the cell count came out at 1150 cells and the nuclear translocation activity was 0.1% (inactive).

Turning to `COc1ccc(S(=O)(=O)N(CC(=O)N/N=C/c2ccccc2C(=O)O)c2ccccc2OC)cc1`, the cell count was determined as 1300 cells and the nuclear translocation activity is -0.3% (inactive).

As for `COc1ccccc1/C=N\Nc1cc(C)nc(-n2nc(C)cc2C)n1`, the cell count amounted to 900 cells and the nuclear translocation activity was 0.7% (inactive).

For `COc1ccc(NC(=O)C2CCC(CNc3c(N4CCCCC4)c(=O)c3=O)CC2)c(OC)c1` (stereo not given), the cell count stood at 1350 cells and the nuclear translocation activity is -0.3% (inactive).

With `Cc1cc(=O)oc2cc(OCC3CC(c4ccccc4Cl)=NO3)ccc12` (stereo not given), the cell count came to 228 cells and the nuclear translocation activity was 168% (active).

`COc1ccc(Nc2cc(C)nc(-n3nc(C)cc3C)n2)cc1`: the cell count amounted to 451 cells and the nuclear translocation activity was 249% (active).

As for `O=C(Nc1nnc(Cc2ccc(Cl)cc2)s1)c1ccncc1`, the cell count was found to be 1270 cells and the nuclear translocation activity is 1% (inactive).

Regarding `O=C(NNC(=O)c1cc2c(s1)CCCC2)c1ccccc1`, the cell count is 547 cells and the nuclear translocation activity was -1.8% (inactive).

Turning to `NC(=O)N/N=C\c1cccs1`, the cell count is 1280 cells and the nuclear translocation activity is 0.1% (inactive).

Regarding `O=C(Nc1cccnc1)c1cc([N+](=O)[O-])ccc1Cl`, the cell count amounted to 1370 cells and the nuclear translocation activity was -0.7% (inactive).

For the molecule `Cc1ccc(C(=O)NNC(=O)c2cccs2)cc1`, the cell count stood at 1120 cells and the nuclear translocation activity was -0.6% (inactive).

As for `O=C(NC(=O)N1CCSCC1)c1c(Cl)cccc1Cl`, the cell count is 1280 cells and the nuclear translocation activity was 0.2% (inactive).

In the case of `Cc1ccc(S(=O)(=O)C2(S(=O)(=O)c3ccc(C)cc3)CCCC2)cc1`, the cell count was found to be 297 cells and the nuclear translocation activity is 67.3% (active).

Regarding `O=C(O)c1ccccc1OCc1ccccc1Cl`, the cell count worked out at 1320 cells and the nuclear translocation activity was -1.2% (inactive).

Turning to `Cc1ccc(F)cc1NC(=O)N1CCCN(c2ccc(C(F)(F)F)cn2)CC1`, the cell count was 1280 cells and the nuclear translocation activity was -1% (inactive).

For `O=C(Nc1ccc(S(=O)(=O)N2CCOCC2)cc1)c1ccc2ncsc2c1`, the cell count is 1420 cells and the nuclear translocation activity is -1.2% (inactive).

Regarding `CCOCCn1c(-c2ccccc2)nc2ccccc21`, the cell count is 1340 cells and the nuclear translocation activity is -0.7% (inactive).

Consider `O=C(O)CC1(CC(=O)Nc2cccc(C(F)(F)F)c2)CCCC1`, for which the cell count is 1260 cells and the nuclear translocation activity is 0.5% (inactive).
